According to ChEMBL document CHEMBL5674880 (PLoS One, 2018):
Each block holds one compound with its values, some of them ahead of it.

Key:
Format in all cases: functional, cell-based
5637 = experiment: Antiproliferative activity against human 5637 cells after 10 days; conditions: Homo sapiens, 5637, 240 h
Procedure, shortened: (§1)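 Tested as part of a 240-line cancer cell panel (Eurofins Oncopanel); all lines were mycoplasma-negative and STR-verified. Cells were exposed to a compound concentration series in 2D culture for 10 days. The highest concentration was 10 μM or 25 μM, depending on the inhibitor. Antiproliferative IC50 was derived from the mean of three biological replicates.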

786-0 = experiment: Antiproliferative activity against human 786-0 cells after 10 days; conditions: 786-0, 240 h; procedure, shortened: as §1
A-375 = experiment: Antiproliferative activity against human A-375 cells after 10 days; conditions: A-375, 240 h; procedure, shortened: as §1
A549 = experiment: Antiproliferative activity against human A549 cells after 10 days; conditions: A549, 240 h; procedure, shortened: as §1
CAL-27 = experiment: Antiproliferative activity against human CAL-27 cells after 10 days; conditions: CAL-27, 240 h; procedure, shortened: as §1
Calu-6 = experiment: Antiproliferative activity against human Calu-6 cells after 10 days; conditions: Calu-6, 240 h
Procedure, shortened: (§2)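 10-day 2D proliferation screen of a broad cancer cell panel (about 240 lines, Eurofins Oncopanel). All lines were mycoplasma negative and STR verified. Compounds were dosed up to a top concentration of 10 μM or 25 μM, depending on the inhibitor. Anti-proliferative IC50 values are the average of three biological replicates.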

CAPAN-1 = experiment: Antiproliferative activity against human CAPAN-1 cells after 10 days; conditions: CAPAN-1, 240 h; procedure, shortened: as §1
CCF-STTG1 = experiment: Antiproliferative activity against human CCF-STTG1 cells after 10 days; conditions: CCF-STTG1, 240 h
Procedure, shortened: (§3)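 Cell lines run in the Eurofins Oncopanel broad cancer panel, all mycoplasma-negative and STR-verified. Cells were exposed to a compound concentration series in a 10-day proliferation assay, and an anti-proliferative IC50 was derived. Values are the mean of three biological replicates.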

CHL-1 = experiment: Antiproliferative activity against human CHL-1 cells after 10 days; conditions: CHL-1, 240 h; procedure, shortened: as §1
DOHH-2 = experiment: Antiproliferative activity against human DOHH-2 cells after 10 days; conditions: DOHH-2, 240 h; procedure, shortened: as §2
EM-2 = experiment: Antiproliferative activity against human EM-2 cells after 10 days; conditions: EM-2, 240 h; procedure, shortened: as §2
G-402 = experiment: Antiproliferative activity against human G-402 cells after 10 days; conditions: G-402, 240 h; procedure, shortened: as §2
HeLa = experiment: Antiproliferative activity against human HeLa cells after 10 days; conditions: 240 h; procedure, shortened: as §2
HMCB cell line = experiment: Antiproliferative activity against human HMCB cells after 10 days; conditions: 240 h; procedure, shortened: as §2
KLE = experiment: Antiproliferative activity against human KLE cells after 10 days; conditions: 240 h
Procedure, shortened: (§4)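 Broad cancer cell line panel (Eurofins Oncopanel, about 240 lines; mycoplasma negative, STR verified) grown in 2D culture and exposed to compound in a 10-day proliferation assay. The top concentration was 10 μM for the SMYD2 inhibitor series and 25 μM for the SMYD3 inhibitor. The proliferative IC50 is taken from concentration-response data, each value the mean of three biological replicates.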

Malme-3M = experiment: Antiproliferative activity against human Malme-3M cells after 10 days; conditions: 240 h; procedure, shortened: as §4
MC-IXC = experiment: Antiproliferative activity against human MC-IXC cells after 10 days; conditions: 240 h; procedure, shortened: as §4
MDA-MB-453 = experiment: Antiproliferative activity against human MDA-MB-453 cells after 10 days; conditions: MDA-MB-453, 240 h; procedure, shortened: as §3
NCI-H661 = experiment: Antiproliferative activity against human NCI-H661 cells after 10 days; conditions: NCI-H661, 240 h; procedure, shortened: as §4
NCI-H69 = experiment: Antiproliferative activity against human NCI-H69 cells after 10 days; conditions: NCI-H69, 240 h; procedure, shortened: as §4
RPMI-6666 = experiment: Antiproliferative activity against human RPMI-6666 cells after 10 days; conditions: RPMI-6666, 240 h
SCC-4 = experiment: Antiproliferative activity against human SCC-4 cells after 10 days; conditions: SCC-4, 240 h
SCC-9 = experiment: Antiproliferative activity against human SCC-9 cells after 10 days; conditions: SCC-9, 240 h
SiHa = experiment: Antiproliferative activity against human SiHa cells after 10 days; conditions: 240 h
SK-N-FI = experiment: Antiproliferative activity against human SK-N-FI cells after 10 days; conditions: 240 h
SW-403 = experiment: Antiproliferative activity against human SW403 cells after 10 days; conditions: SW-403, 240 h
SW900 = experiment: Antiproliferative activity against human SW900 cells after 10 days; conditions: SW900, 240 h
T-24 = experiment: Antiproliferative activity against human T24 cells after 10 days; conditions: T-24, 240 h
T47D = experiment: Antiproliferative activity against human T47D cells after 10 days; conditions: 240 h
TCC-SUP = experiment: Antiproliferative activity against human TCC-SUP cells after 10 days; conditions: 240 h
U2OS = experiment: Antiproliferative activity against human U2OS cells after 10 days; conditions: 240 h
C32 = experiment: Antiproliferative activity against human C32 cells after 10 days; conditions: C32, 240 h
C-4-II = experiment: Antiproliferative activity against human C-4-II cells after 10 days; conditions: 240 h
CCRF-CEM = experiment: Antiproliferative activity against human CCRF-CEM cells after 10 days; conditions: 240 h
COLO-829 = experiment: Antiproliferative activity against human COLO-829 cells after 10 days; conditions: COLO-829, 240 h
DBTRG-05MG = experiment: Antiproliferative activity against human DBTRG-05MG cells after 10 days; conditions: 240 h
Detroit 562 = experiment: Antiproliferative activity against human Detroit 562 cells after 10 days; conditions: Detroit 562, 240 h
H4 = experiment: Antiproliferative activity against human H4 cells after 10 days; conditions: H4, 240 h
HLE = experiment: Antiproliferative activity against human HLE cells after 10 days; conditions: 240 h
MDA-MB-468 = experiment: Antiproliferative activity against human MDA-MB-468 cells after 10 days; conditions: MDA-MB-468, 240 h
MX1 = experiment: Antiproliferative activity against human MX1 cells after 10 days; conditions: MX1, 240 h
NCI-H460 = experiment: Antiproliferative activity against human NCI-H460 cells after 10 days; conditions: NCI-H460, 240 h
SK-MEL-28 = experiment: Antiproliferative activity against human SK-MEL-28 cells after 10 days; conditions: SK-MEL-28, 240 h
SK-N-AS = experiment: Antiproliferative activity against human SK-N-AS cells after 10 days; conditions: 240 h
SR = experiment: Antiproliferative activity against human SR cells after 10 days; conditions: 240 h

- IC50 (786-0): 2.1 µM
- IC50 (A-375): 1.91 µM
- IC50 (A549): 3.39 µM
- IC50 (Calu-6): 3.68 µM
- IC50 (HeLa): 2.96 µM
- IC50 (MDA-MB-453): 1.5 µM
- IC50 (NCI-H661): 3.39 µM
- IC50 (NCI-H69): 2.74 µM
- IC50 (SK-N-FI): 6.03 µM
- IC50 (SW-403): 3.12 µM
- IC50 (SW900): 3.22 µM
- IC50 (T47D): 2.22 µM
- IC50 (U2OS): 1.68 µM
SMILES: Cc1cn(CCN2CCN(c3ccccc3-c3cc(C#N)cc(C(=O)NCCCN4CCCC4)c3)CC2)c2ccccc12
- IC50 5637: 6.75 µM
- IC50 (CAL-27): 2.52 µM
- IC50 (CAPAN-1): 5.09 µM
- IC50 (CCF-STTG1): 5.82 µM
- IC50 (CHL-1): 2.57 µM
- IC50 (DOHH-2): 0.263 µM
- IC50 (EM-2): 2.22 µM
- IC50 (G-402): 2.19 µM
- IC50 (HMCB cell line): 2.86 µM
- IC50 (KLE): 3.21 µM
- IC50 (Malme-3M): 2.4 µM
- IC50 (MC-IXC): 1.92 µM
- IC50 (RPMI-6666): 2.91 µM
- IC50 (SCC-4): 3.59 µM
- IC50 (SCC-9): 1.18 µM
- IC50 (SiHa): 3.26 µM
- IC50 (T-24): 2.94 µM
- IC50 (TCC-SUP): 2.26 µM

- IC50 (786-0): > 10 µM
- IC50 (A-375): > 10 µM
- IC50 (A549): > 10 µM
- IC50 (Calu-6): > 10 µM
- IC50 (CCRF-CEM): > 10 µM
- IC50 (COLO-829): 5.73 µM
- IC50 (HeLa): > 10 µM
- IC50 (MDA-MB-453): > 10 µM
- IC50 (MDA-MB-468): > 10 µM
- IC50 (NCI-H460): > 10 µM
- IC50 (NCI-H661): > 10 µM
- IC50 (NCI-H69): > 10 µM
- IC50 (SK-MEL-28): > 10 µM
- IC50 (SK-N-AS): > 10 µM
- IC50 (SK-N-FI): > 10 µM
- IC50 (SW-403): > 10 µM
- IC50 (SW900): > 10 µM
- IC50 (T47D): > 10 µM
- IC50 (U2OS): > 10 µM
SMILES: O=C(NC1CN(Cc2cnn(Cc3ccccc3)c2)C1)c1cn(C2CC2)nn1
- IC50 5637: > 10 µM
- IC50 (C32): > 10 µM
- IC50 (C-4-II): > 10 µM
- IC50 (CAL-27): > 10 µM
- IC50 (CAPAN-1): > 10 µM
- IC50 (CCF-STTG1): > 10 µM
- IC50 (CHL-1): > 10 µM
- IC50 (DBTRG-05MG): > 10 µM
- IC50 (Detroit 562): > 10 µM
- IC50 (DOHH-2): > 10 µM
- IC50 (EM-2): > 10 µM
- IC50 (G-402): > 10 µM
- IC50 (H4): > 10 µM
- IC50 (HLE): > 10 µM
- IC50 (HMCB cell line): > 10 µM
- IC50 (KLE): > 10 µM
- IC50 (Malme-3M): > 10 µM
- IC50 (MC-IXC): > 10 µM
- IC50 (MX1): > 10 µM
- IC50 (RPMI-6666): > 10 µM
- IC50 (SCC-4): > 10 µM
- IC50 (SCC-9): > 10 µM
- IC50 (SiHa): > 10 µM
- IC50 (SR): > 10 µM
- IC50 (T-24): > 10 µM
- IC50 (TCC-SUP): > 10 µM
